Data published in ChEMBL document CHEMBL3612047, “Synthesis, antiproliferative activity and possible mechanism of action of novel 2-acetamidobenzamides bearing the 2-phenoxy functionality” (Bioorg Med Chem, 2015).
Calls of active or inactive are those of the source. The rule behind the calls is not given here.

How the values were obtained:
K562 [1] = assay: Induction of apoptosis in human K562 cells assessed as chromatin condensation at 10 uM incubated for 48 hrs by Hoechst 33342 staining based fluorescence microscopy; type: functional, cell-based
Method in brief: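 K562 cells (8 × 10³/well) on poly-D-lysine-coated wells, allowed to adhere overnight. Stained with Hoechst 33342 for 30 min, washed with PBS, resuspended in medium, then treated at 10 μM for 48 h.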

K562 [2] = assay: Induction of cell cycle arrest in human K562 cells assessed as accumulation at sub G0/G1 phase at 10 uM incubated for 48 hrs by propidium iodide staining based flow cytometry (reference value: 0.8%); type: functional
K562 [3] = assay: Induction of cell cycle arrest in human K562 cells assessed as accumulation at sub G0/G1 phase at 10 uM incubated for 24 hrs by propidium iodide staining based flow cytometry (reference value: 0.8%); type: functional
K562 [4] = assay: Reduction in cell number of human K562 cells at 10 and 25 uM incubated for 48 hrs by light microscopy; type: functional, cell-based
Method in brief: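 K562 cells (8 × 10³/well) plated on poly-D-lysine-coated wells and treated at 10 or 25 μM for 48 h. Examined by light microscopy at 200× for shape, detachment, cell number and cell size.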

K562 [5] = assay: Induction of apoptosis in human K562 cells assessed as late apoptotic cells level at 10 uM incubated for 24 hrs by Annexin-V and propidium iodide staining staining based flow cytometry (reference value: 0.2%); type: functional
[6] = Growth inhibition of human BT549 cells by NCI standard protocol based method; type: functional; conditions: BT-549
Method in brief: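 NCI full 60-cell-line panel, 5-dose assay to the NCI standard protocol. GI₅₀ is the molar concentration inhibiting 50% net cell growth. Mean graph midpoint is averaged over all lines; where the effect is not reached, the highest tested concentration is used.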

SMILES	Activity (K562 [1])	Activity (K562 [2]) [%]	Activity (K562 [3]) [%]	Activity (K562 [4])	Activity (K562 [5]) [%]	GI50 [6] [nM]
NC(=O)c1cc(I)ccc1NC(=O)COc1ccccc1	Active	32.9	14.5	Active	12.5	–
COc1cc(NC(=O)COc2ccccc2)c(C(N)=O)cc1OC	Active	20.6	13.2	Active	11.6	770
